According to ChEMBL document CHEMBL5724801, “EUbOPEN Chemogenomics Library - Multiplex” (2024):
Values joined by “and” are separate entries in the source; they are usually repeats but may differ in a detail not shown here. Identical values can stand only once.

Tested on: Fibroblast
Assay: Multiplex assay against human fibroblast
Type: toxicity, cell-based
Outline: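 With compound added, live cells were imaged on a CQ1 microscope at 37°C and 5% CO2; staining with Hoechst33342, BioTracker Green Microtubule Cytoskeleton Dye, MitoTracker Red and Annexin V Alexa Fluor 680 had been done at seeding. The CellPathfinder machine-learning gating scheme split cells into Hoechst high-intensity objects or normal cells, normal cells into healthy, pyknosed or fragmented nuclei, and pyknosed cells into mitotic or apoptotic. The tubulin, mitochondrial-mass and membrane-permeability phenotypes are per cents of healthy-nucleus cells.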

[1] = 12 h, 1 µM, compound concentration 1 uM
[2] = 12 h, 10 µM, compound concentration 10 uM
[3] = 24 h, 1 µM, compound concentration 1 uM
[4] = 24 h, 10 µM, compound concentration 10 uM
[5] = 48 h, 1 µM, compound concentration 1 uM
[6] = 48 h, 10 µM, compound concentration 10 uM

CC(C)C[C@H](CO)Nc1nc(S[C@@H](C)c2ccccc2)nc2nc(N)sc12 [AZD-8797]
Population Apoptotic (%) [1]: 25% and 31% | Population Fragmented Nuclei (%) [1]: 23% and 22% | Population Healthy Nuclei (%) [1]: 62% and 55% | Population Hoechst High Intensity Objects (%) [1]: 1% and 4% | Population Mitochondria Different-Phenotype (%) [1]: 3% and 6% | Population Mitotic Cells (%) [1]: 75% and 68% | Population Normal (%) [1]: 98% and 95% | Population Pyknosed Nuclei (%) [1]: 13% and 21% | Population Tubulin-Different-Phenotype (%) [1]: 23% and 46% | Total Cell Count [1]: 146 and 92 | Population Apoptotic (%) [2]: 38% and 36% | Population Fragmented Nuclei (%) [2]: 18% and 36% | Population Healthy Nuclei (%) [2]: 64% and 41% | Population Hoechst High Intensity Objects (%) [2]: 3% and 5% | Population Membrane Permeable-Phenotype (%) [2]: 0% and 10% | Population Mitotic Cells (%) [2]: 61% and 64% | Population Normal (%) [2]: 96% and 94% | Population Pyknosed Nuclei (%) [2]: 17% and 21% | Population Tubulin-Different-Phenotype (%) [2]: 46% and 66% | Total Cell Count [2]: 156 and 122 | Population Apoptotic (%) [3]: 44% and 31% | Population Fragmented Nuclei (%) [3]: 15% and 29% | Population Healthy Nuclei (%) [3]: 69% and 54% | Population Hoechst High Intensity Objects (%) [3]: 1% and 0% | Population Mitochondria Different-Phenotype (%) [3]: 1% and 3% | Population Mitotic Cells (%) [3]: 55% and 68% | Population Normal (%) [3]: 98% and 99% | Population Pyknosed Nuclei (%) [3]: 14% and 15% | Population Tubulin-Different-Phenotype (%) [3]: 24% and 46% | Total Cell Count [3]: 124 and 103 | Population Apoptotic (%) [4]: 57% and 33% | Population Fragmented Nuclei (%) [4]: 21% and 42% | Population Healthy Nuclei (%) [4]: 66% and 38% | Population Hoechst High Intensity Objects (%) [4]: 1% and 2% | Population Membrane Permeable-Phenotype (%) [4]: 0% and 8% | Population Mitochondria Different-Phenotype (%) [4]: 15% and 25% | Population Mitotic Cells (%) [4]: 42% and 66% | Population Normal (%) [4]: 98% and 97% | Population Pyknosed Nuclei (%) [4]: 12% and 19% | Population Tubulin-Different-Phenotype (%) [4]: 38% and 85% | Total Cell Count [4]: 168 and 126 | Population Apoptotic (%) [5]: 50% and 47% | Population Fragmented Nuclei (%) [5]: 25% and 30% | Population Healthy Nuclei (%) [5]: 60% and 48% | Population Hoechst High Intensity Objects (%) [5]: 1% and 4% | Population Membrane Permeable-Phenotype (%) [5]: 1% and 4% | Population Mitochondria Different-Phenotype (%) [5]: 1% and 4% | Population Mitotic Cells (%) [5]: 50% and 52% | Population Normal (%) [5]: 98% and 95% | Population Pyknosed Nuclei (%) [5]: 13% and 20% | Total Cell Count [5]: 135 and 95 | Population Apoptotic (%) [6]: 60% and 35% | Population Fragmented Nuclei (%) [6]: 25% and 45% | Population Healthy Nuclei (%) [6]: 65% and 40% | Population Hoechst High Intensity Objects (%) [6]: 2% and 1% | Population Membrane Permeable-Phenotype (%) [6]: 0% and 12% | Population Mitochondria Different-Phenotype (%) [6]: 13% and 18% | Population Mitotic Cells (%) [6]: 40% and 64% | Population Normal (%) [6]: 97% and 98% | Population Pyknosed Nuclei (%) [6]: 9% and 14% | Population Tubulin-Different-Phenotype (%) [6]: 35% and 89% | Total Cell Count [6]: 168 and 121

Cc1c(-c2cc(-c3ccccc3Cl)no2)cnn1C1CCNCC1.Cl
Population Fragmented Nuclei (%) [1]: 12.32% and 5.31% | Population Healthy Nuclei (%) [1]: 58.77% and 79.2% | Population Hoechst High Intensity Objects (%) [1]: 0% | Population Membrane Permeable-Phenotype (%) [1]: 4.03% and 3.91% | Population Mitochondria Different-Phenotype (%) [1]: 17.74% and 8.94% | Population Mitotic Cells (%) [1]: 93.44% and 68.57% | Population Normal (%) [1]: 100% | Population Pyknosed Nuclei (%) [1]: 28.91% and 15.49% | Population Tubulin-Different-Phenotype (%) [1]: 32.26% and 22.91% | Total Cell Count [1]: 211 and 226 | Population Apoptotic (%) [2]: 18.52% and 39.56% | Population Fragmented Nuclei (%) [2]: 8.72% and 4.05% | Population Healthy Nuclei (%) [2]: 41.74% and 54.95% | Population Hoechst High Intensity Objects (%) [2]: 0% | Population Membrane Permeable-Phenotype (%) [2]: 10.99% and 13.93% | Population Mitochondria Different-Phenotype (%) [2]: 46.15% and 28.69% | Population Mitotic Cells (%) [2]: 81.48% and 60.44% | Population Normal (%) [2]: 100% | Population Pyknosed Nuclei (%) [2]: 49.54% and 40.99% | Population Tubulin-Different-Phenotype (%) [2]: 73.63% and 83.61% | Total Cell Count [2]: 218 and 222 | Population Apoptotic (%) [3]: 8% and 20.83% | Population Fragmented Nuclei (%) [3]: 12.4% and 7.5% | Population Healthy Nuclei (%) [3]: 67.6% and 82.5% | Population Hoechst High Intensity Objects (%) [3]: 0% | Population Membrane Permeable-Phenotype (%) [3]: 4.73% and 1.01% | Population Mitochondria Different-Phenotype (%) [3]: 7.69% and 3.54% | Population Mitotic Cells (%) [3]: 92% and 79.17% | Population Normal (%) [3]: 100% | Population Pyknosed Nuclei (%) [3]: 20% and 10% | Population Tubulin-Different-Phenotype (%) [3]: 33.73% and 29.8% | Total Cell Count [3]: 250 and 240 | Population Apoptotic (%) [4]: 36.97% and 65.81% | Population Fragmented Nuclei (%) [4]: 10.44% and 3.51% | Population Healthy Nuclei (%) [4]: 24.18% and 28.07% | Population Hoechst High Intensity Objects (%) [4]: 0% | Population Membrane Permeable-Phenotype (%) [4]: 25% and 20.83% | Population Mitochondria Different-Phenotype (%) [4]: 63.64% and 60.42% | Population Mitotic Cells (%) [4]: 63.03% and 34.19% | Population Normal (%) [4]: 100% | Population Pyknosed Nuclei (%) [4]: 65.38% and 68.42% | Population Tubulin-Different-Phenotype (%) [4]: 72.73% and 68.75% | Total Cell Count [4]: 182 and 171 | Population Apoptotic (%) [5]: 25% and 11.11% | Population Fragmented Nuclei (%) [5]: 10.69% and 10.92% | Population Healthy Nuclei (%) [5]: 83.79% and 85.92% | Population Hoechst High Intensity Objects (%) [5]: 0% | Population Membrane Permeable-Phenotype (%) [5]: 4.12% and 11.48% | Population Mitochondria Different-Phenotype (%) [5]: 9.05% and 0.82% | Population Mitotic Cells (%) [5]: 75% and 88.89% | Population Normal (%) [5]: 100% | Population Pyknosed Nuclei (%) [5]: 5.52% and 3.17% | Population Tubulin-Different-Phenotype (%) [5]: 31.28% and 31.15% | Total Cell Count [5]: 290 and 284 | Population Apoptotic (%) [6]: 53.41% and 92.06% | Population Fragmented Nuclei (%) [6]: 14.67% and 6.71% | Population Healthy Nuclei (%) [6]: 37.5% and 51.01% | Population Hoechst High Intensity Objects (%) [6]: 0% | Population Mitochondria Different-Phenotype (%) [6]: 43.48% and 21.05% | Population Normal (%) [6]: 100% | Population Pyknosed Nuclei (%) [6]: 47.83% and 42.28% | Population Tubulin-Different-Phenotype (%) [6]: 15.94% and 32.89% | Total Cell Count [6]: 184 and 149
